Measurements as given in ChEMBL document CHEMBL1150875, “Petrosaspongiolides M-R: new potent and selective phospholipase A2 inhibitors from the New Caledonian marine sponge Petrosaspongia nigra” (J Nat Prod, 1998).

molecular target: Phospholipase A2 (Homo sapiens) (UniProt P04054); assay: Inhibition of human synovial secretory PLA2 at 10 uM; parameters: scale not given: the % may be the effect or the level left
Summary of the method: (§1)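 Percent inhibition of the enzyme's activity with test compound at 10 µM. Reported as mean ± S.E.M., n = 6, with significance marked at p < 0.05 and p < 0.01.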

Chain of Phospholipase A2 (Homo sapiens) (P04054 23-148 limits assumed): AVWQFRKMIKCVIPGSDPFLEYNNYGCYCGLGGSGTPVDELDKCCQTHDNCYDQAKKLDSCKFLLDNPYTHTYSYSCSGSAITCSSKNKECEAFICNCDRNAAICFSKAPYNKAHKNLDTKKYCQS

Compared with `CC1(C)CCC[C@]2(C)[C@H]3CC[C@H](C(=O)O)[C@@H](/C=C/C4=CC(=O)OC4O)[C@]3(C)CC[C@@H]12` (stereo partly specified), `CC(=O)O[C@H]1O[C@@H](C2=CC(=O)OC2O)C[C@@H]2[C@@H]1CCC1[C@@]3(C)CCCC(C)(C)C3CC[C@]12C` (stereo partly specified) is higher in Activity: 7.1% for the first, 59% for the second.

Compared with `CC(=O)OC[C@@]1(C)CCC[C@]2(C)[C@H]3CC[C@@H]4[C@H](O)O[C@@H](C5=CC(=O)OC5O)C[C@H]4[C@]3(C)CC[C@@H]12` (stereo partly specified), `CC(=O)OC[C@@]1(C)CCC[C@]2(C)[C@H]3CC[C@@H]4[C@H](OC(C)=O)O[C@@H](C5=CC(=O)OC5O)C[C@H]4[C@]3(C)CC[C@@H]12` (stereo partly specified) is higher in Activity: 30.1% for the first, 44% for the second.

Going from `CC(=O)OC1OC(=O)C=C1[C@H]1C[C@@H]2[C@H](CCC3[C@@]4(C)CCCC(C)(C)C4CC[C@]32C)[C@@H](OC(C)=O)O1` (stereo partly specified) to `CC(=O)O[C@@H]1O[C@@H](C2=CC(=O)OC2O)C[C@@H]2[C@@H]1CC[C@H]1[C@@]2(C)CC[C@H]2C(C)(C)CCC[C@]12C` (stereo partly specified) [PETROSASPONGIOLIDE M], the Activity rises from 32.1% to 68.6%.

molecular target: T1, Phospholipase A2 (Apis mellifera, UniProt P00630); assay: Inhibition of bee venom secretory PLA2
T1 sequence (P00630 whole entry): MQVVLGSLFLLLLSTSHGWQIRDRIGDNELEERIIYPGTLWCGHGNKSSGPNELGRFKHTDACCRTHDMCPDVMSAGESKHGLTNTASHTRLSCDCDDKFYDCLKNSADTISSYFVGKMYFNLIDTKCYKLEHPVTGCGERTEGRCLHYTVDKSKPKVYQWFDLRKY

Compared with `CC1=C(CC/C(C)=C/CCC2=CC[C@H](C3=CC(=O)O[C@H]3O)O[C@H]2O)C(C)(C)CCC1` [MANOALIDE], `CC(=O)O[C@@H]1O[C@@H](C2=CC(=O)OC2O)C[C@@H]2[C@@H]1CC[C@H]1[C@@]2(C)CC[C@H]2C(C)(C)CCC[C@]12C` (stereo partly specified) [PETROSASPONGIOLIDE M] is 12-fold lower in IC50: 7.5 µM for the first, 0.6 µM for the second.

species: Sus scrofa; assay: Inhibition of pig pancreatic secretory PLA2 at 10 uM; parameters: scale not given: the % may be the effect or the level left; summary of the method: as §1

Compared with `CC1(C)CCC[C@]2(C)[C@H]3CC[C@H](C(=O)O)[C@@H](/C=C/C4=CC(=O)OC4O)[C@]3(C)CC[C@@H]12` (stereo partly specified), `CC(=O)O[C@H]1O[C@@H](C2=CC(=O)OC2O)C[C@@H]2[C@@H]1CCC1[C@@]3(C)CCCC(C)(C)C3CC[C@]12C` (stereo partly specified) is lower in Activity: 0.8% for the first, 0% for the second.

First: CC(=O)OC[C@@]1(C)CCC[C@]2(C)[C@H]3CC[C@@H]4[C@H](O)O[C@@H](C5=CC(=O)OC5O)C[C@H]4[C@]3(C)CC[C@@H]12 (stereo partly specified)
Second: CC(=O)OC[C@@]1(C)CCC[C@]2(C)[C@H]3CC[C@@H]4[C@H](OC(C)=O)O[C@@H](C5=CC(=O)OC5O)C[C@H]4[C@]3(C)CC[C@@H]12 (stereo partly specified)
The Activity of the first is lower: 0% for the first, 11.6% for the second.

Going from `CC(=O)OC1OC(=O)C=C1[C@H]1C[C@@H]2[C@H](CCC3[C@@]4(C)CCCC(C)(C)C4CC[C@]32C)[C@@H](OC(C)=O)O1` (stereo partly specified) to `CC(=O)O[C@@H]1O[C@@H](C2=CC(=O)OC2O)C[C@@H]2[C@@H]1CC[C@H]1[C@@]2(C)CC[C@H]2C(C)(C)CCC[C@]12C` (stereo partly specified) [PETROSASPONGIOLIDE M], the Activity rises from 0% to 12.3%.

molecular target: Acidic phospholipase A2 2 (Naja naja) (UniProt P15445); assay: Inhibition of Naja Naja venom secretory PLA2 at 10 uM; parameters: scale not given: the % may be the effect or the level left
Summary of the method: (§2)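 Secreted PLA2 from Naja naja venom or bee venom exposed to 10 µM compound. Result reported as percent inhibition, mean ± S.E.M. of n = 6.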

Chain of Acidic phospholipase A2 2 (Naja naja) (P15445 whole entry): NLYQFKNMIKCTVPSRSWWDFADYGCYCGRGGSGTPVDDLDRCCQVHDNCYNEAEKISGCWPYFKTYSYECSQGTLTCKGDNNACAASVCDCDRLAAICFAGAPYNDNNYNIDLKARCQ

Compared with `CC1(C)CCC[C@]2(C)[C@H]3CC[C@H](C(=O)O)[C@@H](/C=C/C4=CC(=O)OC4O)[C@]3(C)CC[C@@H]12` (stereo partly specified), `CC(=O)O[C@H]1O[C@@H](C2=CC(=O)OC2O)C[C@@H]2[C@@H]1CCC1[C@@]3(C)CCCC(C)(C)C3CC[C@]12C` (stereo partly specified) is higher in Activity: 1% for the first, 5.6% for the second.

Going from `CC(=O)OC[C@@]1(C)CCC[C@]2(C)[C@H]3CC[C@@H]4[C@H](O)O[C@@H](C5=CC(=O)OC5O)C[C@H]4[C@]3(C)CC[C@@H]12` (stereo partly specified) to `CC(=O)OC[C@@]1(C)CCC[C@]2(C)[C@H]3CC[C@@H]4[C@H](OC(C)=O)O[C@@H](C5=CC(=O)OC5O)C[C@H]4[C@]3(C)CC[C@@H]12` (stereo partly specified), the Activity rises from 4.2% to 6.8%.

First: CC(=O)OC1OC(=O)C=C1[C@H]1C[C@@H]2[C@H](CCC3[C@@]4(C)CCCC(C)(C)C4CC[C@]32C)[C@@H](OC(C)=O)O1 (stereo partly specified)
Second: CC(=O)O[C@@H]1O[C@@H](C2=CC(=O)OC2O)C[C@@H]2[C@@H]1CC[C@H]1[C@@]2(C)CC[C@H]2C(C)(C)CCC[C@]12C (stereo partly specified) [PETROSASPONGIOLIDE M]
The Activity of the first is lower: 6.9% for the first, 11.5% for the second.

molecular target: T2, Phospholipase A2 (Apis mellifera) (UniProt P00630); assay: Inhibition of bee venom secretory PLA2 at 10 uM; parameters: scale not given: the % may be the effect or the level left; summary of the method: as §2
T2 sequence (whole entry): T1 sequence (P00630 whole entry)

First: CC1(C)CCC[C@]2(C)[C@H]3CC[C@H](C(=O)O)[C@@H](/C=C/C4=CC(=O)OC4O)[C@]3(C)CC[C@@H]12 (stereo partly specified)
Second: CC(=O)O[C@H]1O[C@@H](C2=CC(=O)OC2O)C[C@@H]2[C@@H]1CCC1[C@@]3(C)CCCC(C)(C)C3CC[C@]12C (stereo partly specified)
The Activity of the first is lower: 18.8% for the first, 34.8% for the second.

First: CC(=O)OC[C@@]1(C)CCC[C@]2(C)[C@H]3CC[C@@H]4[C@H](O)O[C@@H](C5=CC(=O)OC5O)C[C@H]4[C@]3(C)CC[C@@H]12 (stereo partly specified)
Second: CC(=O)OC[C@@]1(C)CCC[C@]2(C)[C@H]3CC[C@@H]4[C@H](OC(C)=O)O[C@@H](C5=CC(=O)OC5O)C[C@H]4[C@]3(C)CC[C@@H]12 (stereo partly specified)
The Activity of the first is lower: 12.5% for the first, 43.9% for the second.

Going from `CC(=O)OC1OC(=O)C=C1[C@H]1C[C@@H]2[C@H](CCC3[C@@]4(C)CCCC(C)(C)C4CC[C@]32C)[C@@H](OC(C)=O)O1` (stereo partly specified) to `CC(=O)O[C@@H]1O[C@@H](C2=CC(=O)OC2O)C[C@@H]2[C@@H]1CC[C@H]1[C@@]2(C)CC[C@H]2C(C)(C)CCC[C@]12C` (stereo partly specified) [PETROSASPONGIOLIDE M], the Activity rises from 10.6% to 71%.
